Measured values taken from ChEMBL document CHEMBL4007422 (J Med Chem, 2017).
The source made the active and inactive calls. No cut-off for these calls is given here.

Experiments:
Cytochrome P450 3A4 = Cytochrome P450 3A4 (Homo sapiens, UniProt P08684)
[1] = target: Alpha-2A adrenergic receptor (Homo sapiens) (UniProt P08913); conditions: 1 uM
Salmonella typhimurium [2] = assay: Mutagenicity in Salmonella typhimurium TA100 in presence of metabolic activation; type: toxicity; conditions: salmonella enterica subsp. enterica serovar typhimurium
Salmonella typhimurium [3] = assay: Mutagenicity in Salmonella typhimurium TA1535 in presence of metabolic activation; type: toxicity; conditions: salmonella enterica subsp. enterica serovar typhimurium
[4] = Oral bioavailability in Wistar rat at 10 mg/kg by LC-MS/MS analysis; type: ADME, organism-based; conditions: Wistar, in vivo
[5] = Protein binding in dog plasma at 1 uM after 6 hrs by LC-MS/MS based rapid equilibrium dialysis method; type: ADME, cell-free, Canis lupus familiaris; conditions: read-out: PPB (converted)
Method in brief: (§1)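 Plasma protein binding in rat, dog and human plasma determined by equilibrium dialysis.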

Salmonella typhimurium [6] = assay: Mutagenicity in Salmonella typhimurium TA1537 in absence of metabolic activation; type: toxicity; conditions: salmonella enterica subsp. enterica serovar typhimurium
[7] = Oral bioavailability in Beagle dog at 10 mg/kg; type: ADME, organism-based, Canis lupus familiaris; conditions: in vivo
Hepatocyte [8] = assay: Induction of CYP3A4 mRNA expression in human hepatocytes at 0.01 to 1 uM after 3 days by qRT-PCR analysis; type: ADME, cell-based; conditions: 72 h
Method in brief: (§2)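 Plateable human hepatocytes exposed to 0.01, 0.1 and 1.0 μM. CYP1A2, CYP2B6 and CYP3A4 induction read as both mRNA expression and enzyme activity.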

Rattus norvegicus [9] = assay: Increase in acetylcholine level in Wistar rat ventral hippocampus at 3 mg/kg, po after 6 hrs by LC-MS/MS based microdialysis method; type: functional, organism-based
Method in brief: (§3)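 Male Wistar rats (240−300 g) fitted under isoflurane with a ventral hippocampal guide cannula (AP −5.2, ML +5.0, DV −3.8 mm from bregma). Probe (4 mm membrane) inserted 16 h before study. Perfusion with aCSF pH 7.2 at 1.5 μL/min, 2 h stabilization, five basal 20-min samples. Test agent given p.o.; donepezil and memantine (1 mg/kg s.c. each) given 30 min later in combination arms. Dialysates collected 6 h (4 h for combination), acetylcholine measured by LC-MS/MS, expressed as % of mean basal.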

PBL = assay: Nonclastogenic effect in human PBL by chromosomal aberration test; type: cell-based
[10] = target: Voltage-gated inwardly rectifying potassium channel KCNH2 (Homo sapiens, UniProt Q12809); assay: Inhibition of astemizole binding to human ERG
Sequence of Voltage-gated inwardly rectifying potassium channel KCNH2 (Q12809 whole entry): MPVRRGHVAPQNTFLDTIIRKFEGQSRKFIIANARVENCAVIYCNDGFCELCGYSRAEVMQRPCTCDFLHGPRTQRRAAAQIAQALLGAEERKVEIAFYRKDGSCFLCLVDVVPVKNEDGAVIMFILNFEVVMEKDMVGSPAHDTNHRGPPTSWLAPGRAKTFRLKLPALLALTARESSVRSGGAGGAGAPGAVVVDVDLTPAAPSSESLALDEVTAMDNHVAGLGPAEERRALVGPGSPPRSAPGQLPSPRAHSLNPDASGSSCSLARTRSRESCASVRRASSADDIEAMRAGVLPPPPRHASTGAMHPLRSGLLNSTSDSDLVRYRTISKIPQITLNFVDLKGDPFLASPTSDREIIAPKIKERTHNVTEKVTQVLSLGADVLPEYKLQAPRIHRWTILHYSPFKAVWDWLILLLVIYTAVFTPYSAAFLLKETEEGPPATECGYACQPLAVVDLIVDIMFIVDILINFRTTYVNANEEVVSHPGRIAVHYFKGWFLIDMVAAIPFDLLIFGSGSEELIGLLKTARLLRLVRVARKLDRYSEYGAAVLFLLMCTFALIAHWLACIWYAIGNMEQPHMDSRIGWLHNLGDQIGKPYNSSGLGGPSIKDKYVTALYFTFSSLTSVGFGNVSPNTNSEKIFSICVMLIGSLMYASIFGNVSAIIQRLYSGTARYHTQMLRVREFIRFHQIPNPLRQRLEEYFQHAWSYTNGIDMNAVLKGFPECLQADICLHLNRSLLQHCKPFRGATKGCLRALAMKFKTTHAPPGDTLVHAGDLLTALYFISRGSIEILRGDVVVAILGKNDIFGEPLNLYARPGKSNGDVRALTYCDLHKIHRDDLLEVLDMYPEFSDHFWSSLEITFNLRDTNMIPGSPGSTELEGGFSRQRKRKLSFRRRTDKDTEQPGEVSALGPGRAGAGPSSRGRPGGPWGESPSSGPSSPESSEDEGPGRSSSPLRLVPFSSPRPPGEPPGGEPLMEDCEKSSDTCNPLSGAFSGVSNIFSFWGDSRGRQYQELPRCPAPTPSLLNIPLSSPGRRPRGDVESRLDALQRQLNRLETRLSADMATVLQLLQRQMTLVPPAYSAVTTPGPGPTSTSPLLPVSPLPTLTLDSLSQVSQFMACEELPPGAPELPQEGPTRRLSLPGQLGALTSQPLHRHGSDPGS
Method in brief: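 hERG channel binding assessed as displacement in an astemizole binding assay.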

Salmonella typhimurium [11] = assay: Mutagenicity in Salmonella typhimurium TA1537 in presence of metabolic activation; type: toxicity; conditions: salmonella enterica subsp. enterica serovar typhimurium
[12] = target: T1, 5-hydroxytryptamine receptor 1A (Homo sapiens) (UniProt P08908); assay: Displacement of [3H]-8-OH-DPAT from recombinant human 5-HT1A receptor expressed in HEK293 EBNA cell membranes after 120 mins by microbeta scintillation counting analysis
T1 sequence (whole entry): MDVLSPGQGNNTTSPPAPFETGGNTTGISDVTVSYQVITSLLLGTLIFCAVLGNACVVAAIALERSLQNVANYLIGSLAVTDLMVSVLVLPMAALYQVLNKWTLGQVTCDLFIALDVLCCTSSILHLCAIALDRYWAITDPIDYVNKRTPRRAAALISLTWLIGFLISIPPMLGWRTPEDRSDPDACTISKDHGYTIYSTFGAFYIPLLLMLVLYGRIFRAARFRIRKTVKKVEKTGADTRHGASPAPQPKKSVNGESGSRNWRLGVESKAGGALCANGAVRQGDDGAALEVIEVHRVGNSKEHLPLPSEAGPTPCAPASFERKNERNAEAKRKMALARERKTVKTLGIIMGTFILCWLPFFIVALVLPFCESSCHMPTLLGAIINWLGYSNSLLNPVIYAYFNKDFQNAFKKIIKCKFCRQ

Rattus norvegicus [13] = assay: Increase in acetylcholine level in Wistar rat ventral hippocampus at 3 mg/kg, po in presence of 1 mg/kg of donepezil and memantine administered sc 30 mins post compound treatment measured after 4 hrs by LC-MS/MS based microdialysis method relative to control; type: functional
Method in brief: as §3

Hepatocyte [14] = assay: Induction of CYP1A2 mRNA expression in human hepatocytes at 0.01 to 1 uM after 3 days by qRT-PCR analysis; type: ADME, cell-based; conditions: 72 h
Method in brief: as §2

Cytochrome P450 2C19 = Cytochrome P450 2C19 (Homo sapiens, UniProt P33261); assay: Inhibition of CYP2C19 in human liver microsomes using mephenytoin as substrate in presence of NADPH by LC-MS/MS analysis; type: ADME
Sequence of Cytochrome P450 2C19 (P33261 whole entry, canonical isoform): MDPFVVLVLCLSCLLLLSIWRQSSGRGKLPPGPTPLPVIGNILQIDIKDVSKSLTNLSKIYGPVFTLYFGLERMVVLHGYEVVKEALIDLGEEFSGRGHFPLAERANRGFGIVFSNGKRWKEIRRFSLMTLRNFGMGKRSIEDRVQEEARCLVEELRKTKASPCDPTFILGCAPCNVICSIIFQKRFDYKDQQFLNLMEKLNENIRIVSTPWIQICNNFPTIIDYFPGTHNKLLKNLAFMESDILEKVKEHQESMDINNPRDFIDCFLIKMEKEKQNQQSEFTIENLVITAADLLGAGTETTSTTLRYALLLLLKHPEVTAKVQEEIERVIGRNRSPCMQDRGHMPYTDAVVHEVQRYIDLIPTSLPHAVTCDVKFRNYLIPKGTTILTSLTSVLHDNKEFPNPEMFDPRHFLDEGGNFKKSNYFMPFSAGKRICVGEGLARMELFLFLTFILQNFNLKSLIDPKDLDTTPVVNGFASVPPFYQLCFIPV
Method in brief: (§4)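 Pooled human liver microsomes. IC50 determined from isoform-specific marker activities for CYP1A2, 2A6, 2B6, 2C8, 2C9, 2C19 (mephenytoin hydroxylation) and 2E1.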

[15] = target: Alpha-2A adrenergic receptor (Homo sapiens, UniProt P08913); assay: Displacement of [3H] MK-912 from human adrenergic alpha 2A receptor expressed in HT29 cells after 60 mins; type: cell-based
Sequence of Alpha-2A adrenergic receptor (P08913 whole entry): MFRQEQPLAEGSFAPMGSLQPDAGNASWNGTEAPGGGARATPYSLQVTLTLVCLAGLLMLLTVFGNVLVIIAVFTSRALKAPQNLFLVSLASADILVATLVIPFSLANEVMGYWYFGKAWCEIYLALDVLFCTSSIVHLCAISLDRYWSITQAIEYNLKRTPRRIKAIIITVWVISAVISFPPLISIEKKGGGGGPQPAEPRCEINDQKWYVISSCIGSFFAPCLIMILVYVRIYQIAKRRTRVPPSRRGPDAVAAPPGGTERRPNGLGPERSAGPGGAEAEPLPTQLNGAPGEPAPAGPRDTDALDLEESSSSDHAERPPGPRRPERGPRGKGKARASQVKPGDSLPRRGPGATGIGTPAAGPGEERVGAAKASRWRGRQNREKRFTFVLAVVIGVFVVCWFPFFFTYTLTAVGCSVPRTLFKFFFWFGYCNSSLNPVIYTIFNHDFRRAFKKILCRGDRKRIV

Salmonella typhimurium [16] = assay: Mutagenicity in Salmonella typhimurium TA100 in absence of metabolic activation; type: toxicity; conditions: salmonella enterica subsp. enterica serovar typhimurium
Homo sapiens [17] = assay: Toxicity in healthy male and female human subjects administered as single ascending dose for 14 days; conditions: in vivo, 336 h
Rattus norvegicus [18] = assay: Reversal of time-induced amnesia in Wistar rat at 1 to 10 mg/kg, po administered 60 mins prior to testing measured for 3 mins by object recognition test; type: functional, organism-based
Method in brief: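 Time-induced object recognition task in rats. Oral dosing at 1, 3 and 10 mg/kg given 60 min before the test; vehicle water for injection 1 mL/kg p.o.; n = 7−12/group. Exploration of novel versus familiar object compared by paired t-test.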

[19] = target: Alpha-2C adrenergic receptor (Homo sapiens, UniProt P18825); assay: Inhibition of recombinant human adrenergic alpha 2C receptor expressed in CHO cells assessed as inhibition of 5-HT stimulated cAMP accumulation after 4 hrs by luciferase reporter gene assay; type: functional, cell-based
Sequence of Alpha-2C adrenergic receptor (P18825 whole entry): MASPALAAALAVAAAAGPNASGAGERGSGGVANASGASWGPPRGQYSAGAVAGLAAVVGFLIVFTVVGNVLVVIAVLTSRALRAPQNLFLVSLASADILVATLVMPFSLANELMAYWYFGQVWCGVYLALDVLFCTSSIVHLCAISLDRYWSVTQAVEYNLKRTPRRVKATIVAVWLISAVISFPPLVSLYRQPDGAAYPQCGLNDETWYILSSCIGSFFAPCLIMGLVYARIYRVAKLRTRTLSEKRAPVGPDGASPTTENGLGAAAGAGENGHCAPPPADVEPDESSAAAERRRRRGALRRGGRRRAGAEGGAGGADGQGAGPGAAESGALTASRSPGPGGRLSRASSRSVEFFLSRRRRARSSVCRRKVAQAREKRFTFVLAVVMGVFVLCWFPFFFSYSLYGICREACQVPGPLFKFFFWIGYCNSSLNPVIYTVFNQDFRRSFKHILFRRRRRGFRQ

[20] = Cmax in Wistar rat at 10 mg/kg, po by LC-MS/MS analysis; type: ADME, organism-based; parameters: dose 10 mg/kg, route oral; conditions: in vivo
Salmonella typhimurium [21] = assay: Mutagenicity in Salmonella typhimurium TA1535 in absence of metabolic activation; type: toxicity; conditions: salmonella enterica subsp. enterica serovar typhimurium
Rattus norvegicus [22] = assay: Increase in acetylcholine level in Wistar rat ventral hippocampus at 1 mg/kg, po after 6 hrs by LC-MS/MS based microdialysis method; type: functional, organism-based
Method in brief: as §3

Salmonella typhimurium [23] = assay: Mutagenicity in Salmonella typhimurium TA98 in presence of metabolic activation; type: toxicity; conditions: salmonella enterica subsp. enterica serovar typhimurium
Salmonella typhimurium [24] = assay: Mutagenicity in Salmonella typhimurium TA98 in absence of metabolic activation; type: toxicity; conditions: salmonella enterica subsp. enterica serovar typhimurium
Cytochrome P450 2C8 = Cytochrome P450 2C8 (Homo sapiens, UniProt P10632); assay: Inhibition of CYP2C8 in human liver microsomes in presence of NADPH by LC-MS/MS analysis; type: ADME
Sequence of Cytochrome P450 2C8 (P10632 whole entry): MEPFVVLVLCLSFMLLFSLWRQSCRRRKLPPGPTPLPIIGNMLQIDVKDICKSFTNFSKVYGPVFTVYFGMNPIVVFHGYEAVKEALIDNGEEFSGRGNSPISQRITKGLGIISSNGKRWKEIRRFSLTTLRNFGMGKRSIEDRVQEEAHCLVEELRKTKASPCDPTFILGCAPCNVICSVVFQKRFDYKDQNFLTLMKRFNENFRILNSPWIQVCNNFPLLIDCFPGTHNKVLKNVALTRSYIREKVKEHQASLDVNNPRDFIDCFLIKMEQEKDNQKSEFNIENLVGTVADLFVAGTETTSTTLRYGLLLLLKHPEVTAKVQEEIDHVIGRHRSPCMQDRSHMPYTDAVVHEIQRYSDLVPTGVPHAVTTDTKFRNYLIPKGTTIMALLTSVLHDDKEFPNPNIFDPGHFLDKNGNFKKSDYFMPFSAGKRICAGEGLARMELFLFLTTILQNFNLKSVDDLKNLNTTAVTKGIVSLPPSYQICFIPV
Method in brief: as §4

Rattus norvegicus [25] = assay: Increase in acetylcholine level in Wistar rat ventral hippocampus at 1 mg/kg, po in presence of 1 mg/kg of donepezil and memantine administered sc 30 mins post compound treatment measured after 4 hrs by LC-MS/MS based microdialysis method relative to control; type: functional
Method in brief: as §3

[26] = Protein binding in rat plasma at 1 uM after 6 hrs by LC-MS/MS based rapid equilibrium dialysis method; type: ADME, cell-free; conditions: read-out: PPB
Method in brief: as §1

[27] = Solubility of the compound in water; type: physicochemical; conditions: buffer
Homo sapiens [28] = organism: Homo sapiens; assay: Toxicity in human assessed as changes in QTc interval during phase-I clinical trail

Sequence of Cytochrome P450 3A4 (P08684 whole entry): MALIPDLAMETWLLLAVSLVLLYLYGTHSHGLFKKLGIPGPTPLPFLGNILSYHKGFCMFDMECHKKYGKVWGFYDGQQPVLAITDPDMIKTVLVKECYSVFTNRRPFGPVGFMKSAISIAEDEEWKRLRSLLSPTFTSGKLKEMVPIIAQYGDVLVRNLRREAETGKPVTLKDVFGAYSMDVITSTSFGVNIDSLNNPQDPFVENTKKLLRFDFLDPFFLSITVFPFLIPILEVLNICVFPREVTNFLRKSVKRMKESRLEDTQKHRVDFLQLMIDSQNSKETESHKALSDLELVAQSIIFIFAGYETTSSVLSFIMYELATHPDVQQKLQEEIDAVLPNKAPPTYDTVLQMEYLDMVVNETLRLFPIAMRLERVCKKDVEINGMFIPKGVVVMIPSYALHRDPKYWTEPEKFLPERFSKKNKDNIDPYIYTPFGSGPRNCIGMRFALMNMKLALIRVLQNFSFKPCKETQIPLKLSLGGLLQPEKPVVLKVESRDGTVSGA
Sequence of Alpha-2A adrenergic receptor (Homo sapiens) (P08913 whole entry): as the sequence (P08913 whole entry) above

**Q.** Which IC50 (Cytochrome P450 3A4) does the source give for `COc1ccc2c(c1)c(CN1CCN(C)CC1)cn2S(=O)(=O)c1ccccc1Br.CS(=O)(=O)O.O` here?
**A.** 1500 nM

**Q.** What about the inhibition [1] of the same molecule?
**A.** > 50%

**Q.** And the Activity (Salmonella typhimurium [2])?
**A.** Non-Toxic

**Q.** What about the Activity (Salmonella typhimurium [3]) of the same molecule?
**A.** Non-Toxic

**Q.** And the bioavailability [4]?
**A.** 24.9%

**Q.** And the fraction unbound at 6 h, 1 µM [5]?
**A.** 0.014

**Q.** What about the Activity (Salmonella typhimurium [6]) of the same molecule?
**A.** Non-Toxic

**Q.** What about the bioavailability [7] of the same molecule?
**A.** 35%

**Q.** What about the Activity (Hepatocyte [8]) of the same molecule?
**A.** Non-Toxic

**Q.** What about the Activity (Rattus norvegicus [9]) of the same molecule?
**A.** Active

**Q.** And the Activity (PBL)?
**A.** Non-Toxic

**Q.** And the “inhibition (INH)” value [10]?
**A.** Not Active

**Q.** And the Activity (Salmonella typhimurium [11])?
**A.** Non-Toxic

**Q.** And the Activity [12]?
**A.** inactive

**Q.** And the Activity (Rattus norvegicus [13])?
**A.** 2136%

**Q.** What about the Activity (Hepatocyte [14]) of the same molecule?
**A.** Non-Toxic

**Q.** And the IC50 (Cytochrome P450 2C19)?
**A.** 5700 nM

**Q.** What about the Ki [15] of the same molecule?
**A.** 2570 nM

**Q.** What about the Activity (Salmonella typhimurium [16]) of the same molecule?
**A.** Non-Toxic

**Q.** What about the Activity (Homo sapiens [17]) of the same molecule?
**A.** Non-Toxic

**Q.** What about the Activity (Rattus norvegicus [18]) of the same molecule?
**A.** Active

**Q.** What about the Kb [19] of the same molecule?
**A.** 619 nM

**Q.** What about the Cmax [20] of the same molecule?
**A.** 272 ng/mL

**Q.** What about the Activity (Salmonella typhimurium [21]) of the same molecule?
**A.** Non-Toxic

**Q.** And the Activity (Rattus norvegicus [22])?
**A.** inactive

**Q.** What about the Activity (Salmonella typhimurium [23]) of the same molecule?
**A.** Non-Toxic

**Q.** What about the Activity (Salmonella typhimurium [24]) of the same molecule?
**A.** Non-Toxic

**Q.** What about the IC50 (Cytochrome P450 2C8) of the same molecule?
**A.** > 10000 nM

**Q.** What about the Activity (Rattus norvegicus [25]) of the same molecule?
**A.** 1383%

**Q.** And the fraction unbound at 6 h, 1 µM [26]?
**A.** 0.01

**Q.** And the solubility [27]?
**A.** 1200 mg/mL

**Q.** What about the Activity (Homo sapiens [28]) of the same molecule?
**A.** Non-Toxic
